Laboratory results reported in publication PMC3823230 (Journal of Cellular and Molecular Medicine, 2012).
Where a name gives a salt, the structure may show the parent alone. Read-outs that look alike come from different tables or passages of the source.

Tests used:
[1] = system: antibiotic-resistant strain (A–E) of P. aeruginosa; assay: MIC against antibiotic-resistant strains; type: cell-based, Pseudomonas aeruginosa; conditions: for MIC: Pseudomonas aeruginosa; for Resistance/sensitivity class, strain A / MIC, P. aeruginosa strain A: antibiotic-resistant strain A; for Resistance/sensitivity class, strain B / MIC, P. aeruginosa strain B: antibiotic-resistant strain B; for Resistance/sensitivity class, strain C / MIC, P. aeruginosa strain C: antibiotic-resistant strain C; for Resistance/sensitivity class, strain D / MIC, P. aeruginosa strain D: antibiotic-resistant strain D; for Resistance/sensitivity class, strain E / MIC, P. aeruginosa strain E: antibiotic-resistant strain E
[2] = system: db/db mice wounds with methicillin-resistant S. aureus; assay: Diabetic mouse infectious; type: in vivo
Summary of the method: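 Male C57BL/6 db/db mice, n = 6–8 per group, backs depilated 3 days before surgery. Under anaesthesia, 15 mm dorsal punch biopsy wounds received 100 μl MRSA (1 × 10^4 cfu/ml) topically, with or without peptide (100 μg/ml) or saline, under semi-permeable polyurethane dressing. Dosing and photographic wound-area measurement on days 0, 2, 4, 7, 9, 11, 14, 16. Means ± S.E.M.; ANOVA with Fisher's PLSD.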

[3] = system: C57BL/6 db/db mice, punch biopsy wounds; assay: Diabetic mouse wound-healing model; type: in vivo; conditions: topical 100 μg/ml
[4] = system: NIBS minipigs, full-thickness excisional wounds; assay: Porcine wound-healing model; type: in vivo, pig; conditions: anti-vWF staining; in comparison to control group; N = 6
Summary of the method: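 Three male NIBS minipigs (32.0–33.5 kg) premedicated with ketamine 500 mg/body under isoflurane 2–4%. Four 25 mm, 10 mm-deep full-thickness excisional wounds per side abdomen, 30 mm apart. Peptide 100 μg/ml or saline (200 μl/site) applied on days 0, 2, 4, 6, 8, 10 under polyurethane dressing. Day-12 frozen sections were acetone-fixed (−20°C, 15 min), and capillary EC immunostained with anti-vWF (1:200).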

[5] = read-out: MIC, P. aeruginosa strain A
[6] = read-out: MIC, P. aeruginosa strain B
[7] = read-out: MIC, P. aeruginosa strain C
[8] = read-out: MIC, P. aeruginosa strain D
[9] = read-out: MIC, P. aeruginosa strain E

Molecule | MIC [1, 5] [µg/mL] | MIC [1, 6] [µg/mL] | MIC [1, 7] [µg/mL] | MIC [1, 8] [µg/mL] | MIC [1, 9] [µg/mL] | Resistance/sensitivity class, strain A [1] | Resistance/sensitivity class, strain B [1] | Resistance/sensitivity class, strain C [1] | Resistance/sensitivity class, strain D [1] | Resistance/sensitivity class, strain E [1] | further results
C[C@H]1[C@H](NC(=O)/C(=N\OC(C)(C)C(=O)O)c2csc(N)n2)C(=O)N1S(=O)(=O)O [AZT, aztreonam] | < 8 | > 16 | < 8 | < 8 | > 16 | S | R | S | S | R | –
CC(C)(O/N=C(\C(=O)N[C@@H]1C(=O)N2C(C(=O)[O-])=C(C[n+]3ccccc3)CS[C@H]12)c1csc(N)n1)C(=O)O [CAZ, ceftazidime hydrate] | < 8 | < 8 | < 8 | < 8 | > 32 | S | S | S | S | R | –
CO/N=C(\C(=O)N[C@@H]1C(=O)N2C(C(=O)O)=C(C[N+]3(C)CCCC3)CS[C@H]12)c1csc(N)n1.Cl.O.[Cl-] [CFPM, cefepime hidrochloride hydrate] | – | – | – | – | – | – | – | – | – | – | MIC, P. aeruginosa strain A [1]: < 8 µg/mL; MIC, P. aeruginosa strain B [1]: < 8 µg/mL; MIC, P. aeruginosa strain C [1]: < 8 µg/mL; MIC, P. aeruginosa strain D [1]: < 8 µg/mL; MIC, P. aeruginosa strain E [1]: > 16 µg/mL
O=C(O)c1cn(C2CC2)c2cc(N3CCNCC3)c(F)cc2c1=O [CPFX, Ciprofloxacin hydrochloride] | < 1 | < 1 | < 1 | < 1 | > 2 | – | – | – | – | – | –
CCN1CCN(C(=O)N[C@@H](C(=O)N[C@@H]2C(=O)N3C(C(=O)O)=C(CSc4nnnn4C)CS[C@H]23)c2ccc(O)cc2)C(=O)C1=O [CPZ, cefoperazone sodium] | < 16 | 32 | < 16 | < 16 | > 32 | S | – | S | S | R | –
C[C@@H]1O[C@@H]1P(=O)(O)O [FOM, fosfomycin sodium] | > 16 | > 16 | > 16 | > 16 | > 16 | R | R | R | R | R | –
C[C@H]1COc2c(N3CCN(C)CC3)c(F)cc3c(=O)c(C(=O)O)cn1c23 [LVFX, levofloxacin hydrate] | < 2 | < 2 | < 2 | 4 | > 4 | S | S | S | S | R | –
NC[C@H]1O[C@H](O[C@H]2[C@H](O)[C@@H](O[C@H]3O[C@H](CO)[C@@H](O)[C@H](N)[C@H]3O)[C@H](N)C[C@@H]2N)[C@H](N)C[C@@H]1O [TOB, tobramycin] | > 8 | < 4 | > 8 | < 4 | < 4 | R | S | R | S | S | –
Gentamicin sulfate [GM] | – | – | – | – | – | R | S | R | S | – | MIC, P. aeruginosa strain A [1]: > 8 µg/mL; MIC, P. aeruginosa strain B [1]: < 4 µg/mL; MIC, P. aeruginosa strain C [1]: > 8 µg/mL; MIC, P. aeruginosa strain D [1]: < 4 µg/mL; MIC, P. aeruginosa strain E [1]: 8 µg/mL
LL37: well-known antimicrobial peptide with angiogenic effects | – | – | – | – | – | – | – | – | – | – | Yellow pus on MRSA-infected wounds ([2]; MRSA 1 x 10^4 cfu/ml, co-treatment 100 μg/ml): attenuated the increase of yellow pus; Infectious wound size ([2]; MRSA, 100 μg/ml, days 11, 14 and 16 after treatment): significantly decreased wound size; Blood flow around the wound (LDI), diabetic mouse ([3]; 3 days after operation, compared with control group): significantly increased the blood flow; Spontaneous S. aureus infection of wounds during experiment ([3]; db/db mice): none of the mice; Wound size, diabetic mouse ([3]; db/db mice, day 14, versus control): significantly decreased wound size; Microcapillary density, porcine wound [4]: significantly increased
